# NF-kB neuron act: NF-kB expression increase, human neuronal cells | AID 1239 | fold change at 12.5 µM | hit rate 1.6% among 190,000 | NF-kB reporter expression; hits give high values; in the data active means fold change above about 3.3
# STAT3 act: STAT3 signaling activation; U3A cells, IL-6 STAT3-luciferase reporter, luminescence; 100% = signal with IL-6 EC80 alone; activation (% of control), % at 5.6 µM; hit rate 0.91% among 190,000; AID 871;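 active means activation above the screen-wide mean of compound activation plus 3 SD, cut at about 130% in these data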;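 further: 0% = background luminescence of wells with medium and substrate only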
#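 Test system: Human STAT1-deficient U3A cells with stable STAT3-luciferase reporter | Also added: Interleukin-6, 33 ng/mL | Timing: Compound pre-incubation 1 h before IL-6, then 6 h stimulation at 37 °C | Technique: Luciferase reporter luminescence | Read-out: Percent of IL-6-only median luminescence | Benchmarks: IL-6-only wells as 100% reference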
# STAT1 act: STAT1 signaling activation | hit rate 2.6% among 200,000 | NIH 3T3 STAT1-luciferase reporter, IFN-gamma, luminescence; 100% = IFN-gamma alone, no compound | activation (% of control), % at 5.5 µM;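 active means activation above the screen-wide mean activation plus 3 SD, cut at about 130% in these data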;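 further: raw ratio to IFN-gamma control signal so 100% means no change and 0% no light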
# STAT3 inh: STAT3 signaling inhibition | hit rate 0.89% among 190,000 | AID 862 | U3A cells, IL-6 STAT3-luciferase reporter, luminescence; host cell line lacks STAT1 | inhibition, % at 5.5 µM;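 active means inhibition above the mean inhibition across all screened compounds plus 3 SD, cut at about 44% in these data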;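 further: 0% = DMSO only wells and 100% = 100 µM nifuroxazide control wells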
# STAT1 blocker: reduces IFN-gamma driven STAT1 reporter signal; NIH 3T3 STAT1-luciferase reporter, luminescence; inhibition, % at 5.5 µM; hit rate 0.35% among 200,000; AID 920;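 active means inhibition above a set limit, the mean inhibition across all tested compounds plus 3 SD, cut at about 34% in these data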;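 further: 0% = IFN-gamma with DMSO and 100% = IFN-gamma with 300 µM nifuroxazide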
# APP 5'UTR act: APP 5'UTR luciferase reporter activation. hit rate 1% among 190,000. activation, % at 2 µM. SH-SY5Y APP 5'UTR luciferase reporter, luminescence; zero percent = DMSO vehicle wells. AID 1276;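 active means activation above a set limit, based on mean plus 3 SD of controls, cut at about 140% in these data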
# * hit, by the source's call; x = not tested or not shown. Compounds with a hit are over-represented: about 5.1% of the library has one in this group of screens.
SMILES,NF-kB neuron act,STAT3 act,STAT1 act,STAT3 inh,STAT1 blocker,APP 5'UTR act
COc1ccc(Oc2nc(OC)cc(OC)n2)cc1,0.94,101,99,3,1,-18
O=C(O)c1ccccc1C(=O)c1ccc2c(c1)N(Cc1ccc(Cl)c(Cl)c1)C(=O)CO2,1.5,96,96,13,4,11
CN(C)CCCN=c1cc(-c2ccccc2)oc2ccc(Cl)cc12,1.5,104,148*,-1,-54,129
COc1cc(NC(=O)CC(C)C)ccc1NC(=O)c1ccco1,x,90,141*,16,-45,97
CCOC(=O)c1ccc(Nc2ccc(-c3ccc(OC)c(OC)c3)nn2)cc1,0.58,88,93,16,8,-13
CC/C(=N\NC(=O)c1c[nH]c2ccccc12)c1cccs1,2.1,115,136*,-12,-41,96
COc1ccc(C(=O)Oc2cc(/C=N/NC(N)=S)ccc2OC)cc1,1.2,96,104,10,-4,-16
COC(=O)c1[nH]c2ccc(C)cc2c1NC(=O)Oc1ccccc1,1.9,112,110,-5,-11,35
Cc1ccc2cc(CCNC(=O)c3ccco3)c(=O)[nH]c2c1,2.4,95,128,7,-30,47
COc1cccc(Nc2nc(-c3ccc4c(c3)OCCO4)cs2)c1,2.9,110,148*,-9,-53,162*
CCCc1nc2c(=O)n(C)c(=O)nc-2n(C)n1,x,20,16,94*,93*,-30
COCc1nnc(NC(=O)c2sc3ccccc3c2Cl)s1,1.7,95,101,9,-1,11
CC(=O)c1ccc(S(=O)(=O)Nc2ccc(-c3cn4c(n3)SCC4)cc2)cc1,1.3,99,101,5,-2,18
O=C(c1ccccc1)c1ccc(N2CCOCC2)c(F)c1,3,101,133*,4,-36,110
Cc1cccc2nc(CSc3nc4cc([N+](=O)[O-])ccc4s3)cn12,1.3,89,84,12,19,-16
CCCCNC(=O)Nc1nnc(-c2ccc(OCC)cc2)o1,1.2,96,95,9,6,0
O=C(COc1ccc(Br)cc1Cl)NC1CCCCC1,3.5*,108,138*,-4,-43,77
C/C(=N\N=C\c1ccccc1F)c1nnn(-c2nonc2N)c1C,2,96,142*,7,-47,20
Cc1nn(C)c(C)c1CCC(=O)O,1,99,96,4,3,-4
COc1ccc(N2CC(O)=C(c3nc4ccccc4s3)C2=N)cc1,1.1,108,109,-4,-10,14
COc1cccc(CN2CCNC(=O)C2CC(=O)NCc2cc(C(C)C)no2)c1 (stereo not given),1.1,98,92,5,7,6
CCc1cc(C(=O)Nc2ccc(C)cc2Br)cs1,5.8*,144*,137*,-48,-45,126
O=C(CC(SCc1ccco1)c1ccc(O)cc1)c1cccs1 (stereo not given),5.4*,127,118,-25,-19,71
Cc1ccc(NC(=S)NNC(=O)c2nn(C)c(C)c2Cl)cc1,2.9,99,131*,11,-35,112
Cn1c(CC(=O)Nc2ccccc2C(F)(F)F)c(Sc2ccccc2)c2ccccc21,1,97,95,5,5,5
SMILES,NF-kB neuron act,STAT3 act,STAT1 act,STAT3 inh,STAT1 blocker,APP 5'UTR act
O=C(Nc1cnc2sccn2c1=O)c1ccccc1Cl,2.4,86,140*,18,-43,74
NC(=O)c1cc(C(=O)c2ccc(Cl)cc2)c[nH]1,1.1,102,111,3,-14,-14
O=C(Nc1ccc(CN2CCOCC2)cc1)c1cccc(-c2cc3ccccc3oc2=O)c1,0.52,93,111,15,-13,3
O=C(O)c1ccc(/C=N/Nc2cccc(C(F)(F)F)c2)cc1,1.1,113,149*,-7,-55,24
O=C(Nc1ccc(Cl)cc1)c1ccc(Br)cc1F,7.8*,101,140*,-2,-43,150*
Cc1ccc(CSc2ccc(-c3ccco3)nn2)cc1,3.3*,94,125,6,-27,71
CN(C)C(=O)NC(O)C(Cl)Cl (stereo not given),0.9,101,95,5,6,-5
Cc1cc(C)c2c3c(cn2n1)c(=O)n(C)c(=O)n3C,x,96,105,9,-10,5
CCN(CC)C(=O)c1cc2c(=O)n3ccccc3nc2s1,1.6,134*,119,-37,-21,23
C#CCOC(=O)CCCC(=O)NCCCCCCCC,1,96,94,9,5,-4
CC(C)(C)c1ccc(-c2conc2N)cc1,5*,98,118,4,-32,70
COc1ccc(N(CC(=O)NCc2ccncc2)S(=O)(=O)c2ccccc2[N+](=O)[O-])c(OC)c1,1.2,108,99,-3,1,-28
Cc1ccc(NC(=O)c2ccccc2-c2ccccc2C(=O)O)cc1,1.1,97,104,1,-2,-2
Clc1ccc(/C=N/Nc2nc(Cl)nc3ccccc23)cc1,1.6,93,133*,10,-36,28
O=C(NCC1CCCO1)c1cc(-c2ccccc2)on1 (stereo not given),7.8*,108,140*,-6,-43,33
Cc1ccc(C(=O)NNC(=O)C2CCCN(c3ncccn3)C2)cc1 (stereo not given),1,104,99,-3,1,5
Cc1cccc(-n2ncc3c(N4CCC(C)CC4)ncnc32)c1,4.3*,78,143*,34,-47,58
Clc1ccc(-c2cc3ccccc3[nH]2)cc1,2.8,108,131*,1,-34,50
CC(C)(C)c1ccc(C(=O)CSc2n[nH]c(=O)[nH]c2=O)cc1,1.4,93,105,15,-5,-17
CC(=O)c1cnc(Nc2ccc(C)cc2)s1,1.7,98,137*,8,-43,41
Clc1nc(-c2ccccc2)cc(-c2ccc(Br)cc2)n1,x,138*,88,-33,13,-6
COc1ccc(N=C2S/C(=C\c3cc(C)n(C)c3C)C(=O)N2C)cc1,1,99,100,3,0,-20
Cc1ccccc1-n1c(C)nnc1SCc1nc2ccccc2s1,1.5,142*,132*,-44,-35,141*
N#Cc1ccc(Cl)cc1NC(=O)COC(=O)c1ccc(S(=O)(=O)N2CCCC2)cc1,1.2,134*,90,-43,11,7
COC(=O)CSc1cc(C)nc2ccc(OC)cc12,1.2,92,98,12,2,-12
O=C(N/N=C/c1ccc(F)cc1)c1ccccc1,2.6,97,129*,5,-32,66
Cc1cccc(C)c1NC(=O)CC(NCCc1ccccc1)C(=O)O (stereo not given),1.2,91,103,12,-3,8
COc1ccc(NC(=O)CSc2nnc(-c3cccs3)n2C)cc1OC,0.99,95,95,11,4,2
CCc1cccc2c1NC(=O)C2(O)CC(=O)c1cccs1 (stereo not given),1,102,95,2,2,21

# Assay outcomes (PubChem BioAssay)
